b-catenin transl = modulators of beta-catenin nuclear translocation, primary screen, imaging, HeLa cells, immunofluorescence, high-content; hit rate 0.3% among 190,000; nuclear translocation activity, % at 5 µM;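 active = nuclear translocation activity above 50% at 5 µM, with a well cell count of 50 or more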;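 also: per-cell ratio of nuclear to cytoplasmic median beta-catenin stain intensity; plate controls were DMSO negative control for no effect and GSK-3 inhibitor IX positive control for full effect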
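Test system: human HeLa cells, native beta-catenin. Compound dosing: 5 µM primary single dose, 0.1% DMSO, 0.02–20 µM confirmation series. Incubation: compound exposure 24 h at 37°C. Detection: beta-catenin immunostaining with DAPI counterstain, 20x imaging, 6 fields/well. Read-out basis: Nuclear/cytoplasmic beta-catenin signal ratio, % activation.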
STAT3 inh-1 = IL-6 driven STAT3 reporter inhibitors, primary screen, U3A cells, luciferase, luminescence, MLSCN library; hit rate 0.89% among 190,000; AID 862, 2007; IL-6 STAT3-luciferase reporter; host cell line lacks STAT1; inhibition, % at 5.5 µM;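 active = inhibition above the mean inhibition across all screened compounds plus 3 SD, cut at about 44% in these data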;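 also: 0% = DMSO only wells and 100% = 100 µM nifuroxazide control wells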
STAT1 inh = STAT1 signaling inhibitors, primary screen, cell-based, HTS, luciferase reporter | NIH 3T3 STAT1-luciferase reporter, IFN-gamma, luminescence | inhibition, % at 5.5 µM | hit rate 0.35% among 200,000 | AID 920, 2007;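 active = inhibition above a set limit, the mean inhibition across all tested compounds plus 3 SD, cut at about 34% in these data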;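 also: 0% = IFN-gamma with DMSO and 100% = IFN-gamma with 300 µM nifuroxazide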
STAT3 act = IL-6 driven STAT3 reporter potentiators, primary screen, U3A cells, luciferase, luminescence, MLSCN library; IL-6 STAT3-luciferase reporter; 100% = signal with IL-6 EC80 alone; activation (% of control), % at 5.6 µM; hit rate 0.91% among 190,000; AID 871, 2007;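 active = activation above the screen-wide mean of compound activation plus 3 SD, cut at about 130% in these data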;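 also: 0% = background luminescence of wells with medium and substrate only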
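Material: STAT3-luciferase reporter U3A cells; Probe or stimulus: IL-6 (33 ng/mL); Incubation: compound pre-incubation 1 h before IL-6, then 6 h stimulation at 37 °C; Technique: luminescence from STAT3-driven luciferase reporter; Evaluation: % activation versus median of IL-6-stimulated wells; Controls: IL-6-only high control.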
MT stabilizer = microtubule stabilizers in HeLa cells, primary screen, imaging, high-content imaging; HeLa tubulin immunostaining HCS, 24 h; share of cells brighter than vehicle mean+2SD; % tubulin-high responders, % at 10 µM; hit rate 0.83% among 200,000; AID 2205, 2009;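 active = plate Z-score above 3 for both tubulin-high and condensed-nucleus cell shares, with cell loss under 80%, at 10 µM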;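 also: anti alpha tubulin signal scored within the nucleus-defined area of each cell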
STAT3 inh-2 = STAT3 reporter inhibitors, retest of hits, confirmation, U3A cells, luciferase, luminescence; AID 1265, 2008; shares compounds with STAT3 inh-1; inhibition, % at 5.7 µM; hit rate 45% among 1,200; IL-6 STAT3 luciferase reporter; cell line lacks STAT1;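 active = inhibition above the hit cutoff computed for the primary STAT3 screen, cut at about 44% in these data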;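 also: 0% = IL-6 plus DMSO and 100% = IL-6 plus nifuroxazide control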
NFkB inh STAT3ct = NF-kB reporter inhibitors in human cells, confirmation, counter-screen for STAT3 inhibitor project, cell-based, HEK293T, luciferase, TNF-alpha stimulus. hit rate 36% among 1,200. TNF-alpha induced. shares compounds with STAT3 inh-1. inhibition, % at 5.7 µM;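 active = inhibition above the mean of solvent-only control wells plus 3 SD, cutoff set per campaign, cut at about 13% in these data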;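 also: 0% = TNF-alpha with DMSO and 100% = TNF-alpha with MG high control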
STAT1 inh STAT3c = STAT1 reporter inhibitors, IFN-gamma induced, confirmation, counter-screen for STAT3 inhibitor project, cell-based, NIH 3T3, luciferase luminescence; shares compounds with STAT3 inh-1; NIH 3T3 STAT1-luciferase reporter; inhibition, % at 5.7 µM; hit rate 27% among 1,200;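 active = inhibition above the mean plus 3 SD of solvent-only control wells, limit set per screening run, cut at about 16% in these data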;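 also: 0% = DMSO with IFN-gamma and 100% = nifuroxazide control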
* hit, by the source's call; · = no result shown; ! = repeats disagree. In the library only some 2.4% were active in any assay of this set; here they are far more common.

SMILES	b-catenin transl	STAT3 inh-1	STAT1 inh	STAT3 act	MT stabilizer	STAT3 inh-2	NFkB inh STAT3ct	STAT1 inh STAT3c
O=C(Nc1nc(-c2ccc3c(c2)OCCO3)cs1)c1ccc(S(=O)(=O)N2CCCCC2)cc1	2	45*	8	67	2	62*	18*	0
Cc1sc(N2C(=O)C3C4C=CC(C4)C3C2=O)c(C#N)c1C (stereo unspecified)	0	16	0	88	1	·	·	·
O=C(Nc1cc(C(F)(F)F)cc(C(F)(F)F)c1)Nc1cnn(-c2ccc([N+](=O)[O-])cc2)c1C(F)(F)F	22	·	·	·	·	·	·	·
Cc1cc(C(=O)COC(=O)c2ccco2)c(C)n1Cc1ccco1	-1	27	5	79	3	·	·	·
CC(C)(C)C(=O)NC(=S)NNC(=O)c1ccc(Cl)cc1Cl	-2	14	3	94	3	·	·	·
CC(C)CN1C(=O)c2ccc(C(=O)Nc3ccncc3)cc2C1=O	-3	49*	14	63	5	57*	6	8
CC1=NN(c2ccccc2)C(=O)/C1=C\c1cn(-c2ccccc2)nc1C	-2	9	4	99	3	·	·	·
COc1ccc(-c2nn(C)c3sc(C(=O)N4CCOCC4)cc23)cc1OC	1	30	2	80	2	·	·	·
Cc1cc(C(=O)CSc2nnc(N)s2)c(C)n1Cc1ccco1	-2	46*	16	63	4	7	-9	-69
Cc1cccc(-c2nc3cc(NC(=O)C4CCCO4)ccc3o2)c1 (stereo unspecified)	0	72*	-34	42	4	46*	-5	-76
CCN(CC)c1ccc(NC(=O)CN2C(=O)CSc3ncccc32)c(C)c1	·	70*	23	47	5	56*	12	13
c1ccc(-c2nnc(NC3=NCCC3)o2)cc1	0	44*	-22	67	5	4	-27	-60
CN1CCCN(C(=O)c2cc(-c3cccc4ccccc34)nc3ccccc23)CC1	2	·	·	·	·	·	·	·
Cc1ccnc(NC(=O)COc2ccccc2[N+](=O)[O-])c1	2	48*	-12	64	3	17	-30	-101
COC(=O)CSc1ncnc2c1sc1nc3c(cc12)COC(C)(C)C3	1	44*	23	66	3	44*	18*	28*
COC(=O)c1nn(-c2ccc3c(c2)CCN3C(C)=O)cc1O	-1	100*	12	14	2	84*	-10	-27
CCOc1cc(N2CCOCC2)c(OCC)cc1NCC(=O)N1CCN(Cc2ccccc2)CC1	-1	·	·	·	·	·	·	·
CC(C)(C)NC(=O)COC(=O)c1snc(C(=O)NC2CCCCC2)c1N	·	76*	-1	36	2	72*	22*	1
c1ccc(CC2CCN(c3ncnc4sccc34)CC2)cc1	2	83*	26	32	2	79*	12	8
CCN1CCN(/C=N/c2nc3c(s2)CCCC3)CC1	0	52*	-14	58	3	17	4	-30
CCc1ccc(OCc2nc(-c3ccccn3)no2)c(Br)c1	-2	56*	0	57	2	19	-8	-108
O=C(Cn1cc(F)c(=O)[nH]c1=O)NCCO	-1	-2	-2	103	5	·	·	·
O=NN(CCc1ccncc1)c1ccc(OCc2ccccc2)cc1	-5	63*	24	51	2	57*	19*	11
Nc1ccc2oc(-c3ccc4nc[nH]c4c3)nc2c1	-1	33	-28	75	3	·	·	·
CC(=O)c1cn(CC(=O)Nc2ccccc2C)c2ccccc12	-1	44*	25	64	3	44*	4	12
SMILES	b-catenin transl	STAT3 inh-1	STAT1 inh	STAT3 act	MT stabilizer	STAT3 inh-2	NFkB inh STAT3ct	STAT1 inh STAT3c
Clc1ccc(OCc2cc(-c3ccccc3)no2)c(Cl)c1	-6	76*	31	41	2	46*	1	-76
C=C(C)COc1ccc(-c2nc(N)ncc2Oc2ccc(OC)cc2)c(O)c1	-2	-2	1	104	3	·	·	·
CCOc1nc2c(c(=O)n(C)c(=O)n2C)n1Cc1ccccc1Cl	-14	46*	17	65	3	27	7	15
Brc1ccc(-c2cn3ccccc3n2)s1	-4	51*	-14	61	4	7	-40	-153
CC1(C)Cc2ccccc2-c2nnc(SCC(=O)N3CCN(c4ccccc4)CC3)n21	2	44*	2	67	4	20	-2	-3
CCOC(=O)C1=C(N)n2c(s/c(=C\c3cccs3)c2=O)=C(C(=O)OCC)C1c1cccs1 (stereo unspecified)	99*	4	-2	100	45*	·	·	·
COC(=O)c1ccccc1OCCCOc1ccc(C)cc1OC	-8	59*	-11	55	1	30	-24	-97
COc1ccc(C(=O)N2CCN(c3cccc(Cl)c3)CC2)cc1	-2	8	7	94	2	·	·	·
Cc1ccc(NC(=O)C2CCCN2C(=O)NC2CCCCC2)cc1 (stereo unspecified)	0	6	4	97	2	·	·	·
CN(C(=O)CS(=O)(=O)c1cccc(Cl)c1)c1ccccc1	0	14	4	94	4	·	·	·
O=C(OCc1nc2ccccc2s1)c1ccccc1O	0	-6	-15	111	2	·	·	·
Oc1ccc(N=Nc2ccc3c(c2)OCCO3)c2cccnc12	-2	63*	9	51	4	-5	-12	-37
CC(=O)N(Cc1ccccc1)c1ccccc1C(=O)O	0	·	·	·	·	·	·	·
CCOC(=O)C1CCN(C(=O)C(C)N(c2ccc(Oc3ccccc3)cc2)S(C)(=O)=O)CC1 (stereo unspecified)	2	49*	24	61	3	41	4	10
COc1ccccc1-n1c(-c2ccccc2)c[n+]2c1CCc1ccccc1-2	2	86*	34*!	34	4	74*	8	21*
COc1ccc(-c2nc(-c3ccc(Br)o3)no2)cc1	·	49*	-21	65	8	8	-19	-132
Cc1ccc(NC(=O)COC(=O)Cc2ccsc2)c(C)c1	1	7	3	98	4	·	·	·

Assay outcomes as filed in PubChem.
